Data: ChEMBL document CHEMBL4402562, “Discovery of Novel Peptidomimetic Boronate ClpP Inhibitors with Noncanonical Enzyme Mechanism as Potent Virulence Blockers in Vitro and in Vivo” (J Med Chem, 2020)
Active and inactive are the calls of the source. The calls are words filed in the database; no cut-off is given here.

Key:
[1] = target: T1, ATP-dependent Clp protease proteolytic subunit (Staphylococcus aureus (strain NCTC 8325)) (UniProt Q2G036); assay: Inhibition of N-terminal His6-sumo-tagged full length Staphylococcus aureus ClpP expressed in Escherichia coli […] assessed as enzyme activity recovery level at 20-fold molar excess pre-incubated for 10 mins before Suc-LY-AMC addition and measured after 1 hr followed by dialysis up to 72 hrs by fluorescence based assay relative to control; design: scale not given: the % may be the effect or the level left
T1 sequence (whole entry): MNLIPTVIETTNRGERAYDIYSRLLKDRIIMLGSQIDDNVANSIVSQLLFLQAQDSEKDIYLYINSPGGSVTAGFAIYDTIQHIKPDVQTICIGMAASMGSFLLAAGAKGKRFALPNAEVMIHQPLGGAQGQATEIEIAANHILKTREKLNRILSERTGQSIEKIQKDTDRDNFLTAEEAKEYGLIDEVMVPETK
Summary of the method: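 ClpP (1 μM, 100 mM Hepes pH 7.0, 100 mM NaCl) incubated 1 h at RT with 20-fold molar excess inhibitor or DMSO. Dialyzed at 4 °C, buffer changed after 6 h and then every 24 h. Aliquots assayed for peptidase activity with Suc-LY-AMC. Thrice, single sample.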

[2] = Toxicity in BALB/c mouse model of skin abscess infected with methicillin-resistant Staphylococcus aureus ATCC 33591 assessed as effect on total protein levels at 1.5 to 3 mg/kg injected into shaved area of skin once daily for 4 days; assay type: organism-based; conditions: in vivo, other, 96 h
Summary of the method: (§1)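 Infected BALB/c mice (n=5/group) dosed 1.5 or 3 mg/kg into the infected skin once daily for 4 days; blood collected on day 4 and day 14, centrifuged 3,500 rpm 15 min, serum biochemistry analysed.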

[3] = Cytotoxicity in human HepG2 cells assessed as reduction in cell viability incubated for 24 hrs by MTT assay; assay type: cell-based
Summary of the method: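 MTT assay. HeLa (3×10^3 cells) or HepG2 (4×10^3 cells) seeded in DMEM and grown 24 h, then given compound for a further 24 h. Absorbance read at 570 nm against DMSO wells. GI50 from dose-response fit; three experiments, triplicate wells.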

[4] = Inhibition of human ClpP (57 to 277 residues) expressed in Escherichia coli […] pre-incubated for 10 mins before Ac-WLA-AMC addition and measured after 1 hr by fluorescence based assay relative to control
Summary of the method: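 hClpP (3.5 μM monomer) in 25 mM Tris-HCl pH 8.0, 100 mM KCl. Preincubated 10 min at RT with inhibitor, two-fold dilutions over 8 steps from 100 μM. Then 100 μM Ac-WLA-AMC, 380/440 nm for 1 h at 37 °C, slopes normalized to DMSO. Thrice, triplicate wells.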

Staphylococcus aureus [5] = assay: Inhibition of virulence-related genes expression in methicillin-resistant Staphylococcus aureus ATCC 33591 assessed as reduction in lukS expression at 4 to 16 uM by qPCR analysis relative to control; assay type: functional, organism-based
Summary of the method: (§2)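 Total RNA from 2×10⁸ CFU treated MRSA by liquid-nitrogen freeze-thaw and TRIzol; qPCR relative to gyrB endogenous control; three experiments, triplicate wells.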

Staphylococcus aureus [6] = assay: (§3) Antivirulence activity against methicillin-resistant Staphylococcus aureus ATCC 33591 infected in BALB/c mouse model of skin abscess assessed as reduction in skin inflammation at 1.5 to 3 mg/kg injected into shaved area of skin once daily for 4 days measured after 12 hrs post last dose by hematoxylin and eosin staining based optical microscopy; assay type: functional, organism-based
Summary of the method: (§4)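 Same MRSA ATCC 33591 skin-abscess model in female BALB/c mice (n=5/group), 40 µL compound at 1.5 or 3 mg/kg injected into the infected shaved skin once daily for 4 days. On day 4 infected skin and heart, liver, spleen, lung, kidney fixed in 4% paraformaldehyde, embedded, sectioned, H&E stained and examined by microscopy; PBS-treated uninfected and vehicle controls.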

[7] = Toxicity in BALB/c mouse model of skin abscess infected with methicillin-resistant Staphylococcus aureus ATCC 33591 assessed as effect on blood urea nitrogen levels at 1.5 to 3 mg/kg injected into shaved area of skin once daily for 4 days; assay type: organism-based; conditions: in vivo, other, 96 h; summary of the method: as §1
Staphylococcus aureus [8] = assay: Inhibition of virulence-related genes expression in methicillin-resistant Staphylococcus aureus ATCC 33591 assessed as reduction in psm expression at 4 to 16 uM by qPCR analysis relative to control; assay type: functional, organism-based; summary of the method: as §2
[9] = target: T1, ATP-dependent Clp protease proteolytic subunit (Staphylococcus aureus (strain NCTC 8325)); assay: Inhibition of ClpP in wild type Staphylococcus aureus NCTC8325 assessed as reduction in bacteria-induced hemolysis of sheep erythrocytes by measuring hemoglobin release incubated for 15 mins
Summary of the method: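 S. aureus strains grown overnight in MHB, diluted to OD600 0.05, then grown at 37 °C to OD600 ~0.6. Serially diluted inhibitor or DMSO added for 8 h more growth. Supernatant mixed 1:1 with 5% sheep erythrocytes, spun 1,500 rpm for 15 min, hemoglobin read at 545 nm. EC50 by nonlinear fit; thrice, triplicate tubes.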

[10] = target: T2, ATP-dependent Clp protease proteolytic subunit (Staphylococcus aureus (strain NCTC 8325), UniProt Q2G036); assay: (§5) Inhibition of N-terminal His6-sumo-tagged full length Staphylococcus aureus ClpP expressed in Escherichia coli […] pre-incubated for 10 mins before Suc-LY-AMC addition and measured after 1 hr by fluorescence based assay
T2 sequence (Q2G036 whole entry): T1 sequence (whole entry)
Summary of the method: (§6)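 SaClpP (1 μM monomer) in 100 mM Hepes pH 7.0, 100 mM NaCl. Preincubated 10 min at RT with inhibitor, two-fold dilutions over 8 steps from 100 μM. Suc-LY-AMC at 200 μM, 380/440 nm recorded for 1 h at 37 °C, slopes normalized to DMSO. For kinact/Ki, inhibitor premixed with substrate and reaction started by enzyme, fitted by least squares. Thrice, triplicate wells.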

[11] = target: T1, ATP-dependent Clp protease proteolytic subunit (Staphylococcus aureus (strain NCTC 8325)); assay: as §5; summary of the method: as §6
[12] = Toxicity in BALB/c mouse model of skin abscess infected with methicillin-resistant Staphylococcus aureus ATCC 33591 assessed as effect on alkaline phosphatase levels at 1.5 to 3 mg/kg injected into shaved area of skin once daily for 4 days; assay type: organism-based; conditions: in vivo, other, 96 h; summary of the method: as §1
[13] = target: T1, ATP-dependent Clp protease proteolytic subunit (Staphylococcus aureus (strain NCTC 8325)); assay: Potency index, ratio of IC50 for BTZ to IC50 for test compound for inhibition of ClpP in methicillin-resistant Staphylococcus aureus ATCC 33591 assessed as reduction in bacteria-induced hemolysis of sheep erythrocytes by measuring hemoglobin release incubated for 15 mins
Staphylococcus aureus [14] = assay: as §3, with “liver histopathological changes” for “skin inflammation”; assay type: functional, organism-based; summary of the method: as §4
Staphylococcus aureus [15] = assay: as §3, with “interstitium thickening” for “skin inflammation”; assay type: functional, organism-based; summary of the method: as §4
[16] = Toxicity in BALB/c mouse model of skin abscess infected with methicillin-resistant Staphylococcus aureus ATCC 33591 assessed as effect on body weight at 1.5 to 3 mg/kg injected into shaved area of skin once daily for 4 days measured every day; assay type: organism-based; conditions: in vivo, other, 96 h
Summary of the method: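 Female BALB/c mice, 6-8 weeks, n=5 per group, backs shaved and depilated 1 day before; 50 µL subcutaneous 1.7 × 10⁹ CFU/mL MRSA ATCC 33591. From 6 h post-infection, 40 µL vehicle, vancomycin 3 mg/kg, or compound 1.5 or 3 mg/kg injected at infection site once daily for 4 days; weight recorded daily. Skin homogenised in saline 12 h after last dose, plated on LB agar 37 °C ≥16 h; log10 CFU/abscess; t-test.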

## CC(C)C[C@H](NC(=O)[C@H](Cc1c[nH]c2ccccc12)NC(=O)c1cc(Cl)ccc1Cl)B(O)O
[1]
  Activity: 100%
[2]
  Activity: Non-Toxic
[3]
  GI50 at 24 h: 83.4 µM
[4]
  IC50: 3 to 25 µM
Staphylococcus aureus [5]
  inhibition: Active
Staphylococcus aureus [6]
  Activity: Active
[7]
  Activity: Non-Toxic
Staphylococcus aureus [8]
  inhibition: Active
[9]
  inhibition: Dose-dependent effect
[10]
  IC50: 900 nM
[11]
  inhibition: Dose-dependent effect
[12]
  Activity: Non-Toxic
[13]
  Ratio IC50: 30
Staphylococcus aureus [14]
  Activity: Active
Staphylococcus aureus [15]
  Activity: Active
[16]
  Activity: Non-Toxic
